# Columns and labels:
# [1] = target: T1, Human immunodeficiency virus type 1 integrase (Human immunodeficiency virus 1, UniProt Q7ZJM1); test: Inhibition of recombinant HIV1 integrase using unprocessed donor DNA by coupled assay
# Summary of the method: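 Unprocessed donor DNA and inhibitor incubated with recombinant integrase together for 30 min, then target DNA added; strand-transfer product measured. Final DMSO 10%. IC50 from serial 2-fold dilutions in duplicate or triplicate; values without error limits are the average of these.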
# [2] = target: T1, Human immunodeficiency virus type 1 integrase; test: Inhibition of recombinant HIV1 integrase using preprocessed donor DNA treated after washing excess enzyme by strand transfer assay
# Summary of the method: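 Integrase preincubated with preprocessed donor DNA, unbound enzyme washed off, then target DNA and inhibitor added together. Strand transfer product measured. Final DMSO 10%. IC50 from serial 2-fold dilutions run in duplicate or triplicate; values without error limits are the average of these.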
# [3] = Inhibition of DNAse
# [4] = target: Type II restriction enzyme EcoRI (Escherichia coli, UniProt P00642); test: Inhibition of Escherichia coli ECOR1
# Type II restriction enzyme EcoRI, sequence (P00642 whole entry): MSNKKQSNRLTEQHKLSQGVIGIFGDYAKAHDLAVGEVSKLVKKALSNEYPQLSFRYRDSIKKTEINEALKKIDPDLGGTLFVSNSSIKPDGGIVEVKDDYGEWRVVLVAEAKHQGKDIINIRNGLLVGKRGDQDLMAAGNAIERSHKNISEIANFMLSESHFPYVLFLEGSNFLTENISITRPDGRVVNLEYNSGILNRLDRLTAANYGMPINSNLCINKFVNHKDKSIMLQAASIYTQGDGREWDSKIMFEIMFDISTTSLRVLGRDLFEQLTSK
# T1 sequence (Q7ZJM1 whole entry): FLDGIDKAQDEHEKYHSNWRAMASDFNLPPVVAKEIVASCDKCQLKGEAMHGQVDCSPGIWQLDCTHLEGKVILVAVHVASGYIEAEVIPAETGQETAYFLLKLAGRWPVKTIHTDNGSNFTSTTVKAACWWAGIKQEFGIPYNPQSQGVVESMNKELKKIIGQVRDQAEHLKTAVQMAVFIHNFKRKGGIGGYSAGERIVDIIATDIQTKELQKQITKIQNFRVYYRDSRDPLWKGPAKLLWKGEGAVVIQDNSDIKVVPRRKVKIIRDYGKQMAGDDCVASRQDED
Compound,IC50 [1] [µM],IC50 [2] [µM],IC50 [3] [µM],IC50 [4] [µM]
C=C(CC[C@@H](C)[C@H]1CC(=O)C2=C3CC[C@H]4C(C)(C)[C@@H](O)[C@H](O)C[C@]4(C)C3=C[C@H](OC(C)=O)[C@@]21C)C(C)C,25,40,> 50,> 50
C=C(CC[C@@H](C)[C@H]1CC=C2C3=C([C@@H](O)[C@H](OC(C)=O)[C@@]21C)[C@@]1(C)C[C@H]2OC(C)(C)O[C@@H]2C(C)(C)[C@@H]1CC3)C(C)C,> 50,> 50,> 50,> 50
C=C(CC[C@@H](C)[C@H]1CC=C2C3=C([C@@H](O)[C@H](OC(C)=O)[C@@]21C)[C@@]1(C)C[C@@H](OC(=O)CCC(=O)NO)[C@H](O)C(C)(C)[C@@H]1CC3)C(C)C,8,> 50,> 50,> 50
C=C(CC[C@@H](C)[C@H]1CC=C2C3=C([C@@H](O)[C@H](OC(C)=O)[C@@]21C)[C@@]1(C)C[C@@H](O)[C@H](OC(=O)CCC(=O)OC)C(C)(C)[C@@H]1CC3)C(C)C,> 50,> 50,> 50,> 50
C=C(CC[C@@H](C)[C@H]1CC=C2C3=C([C@@H](O)[C@H](OC(C)=O)[C@@]21C)[C@@]1(C)C[C@@H](OC(=O)c2ccccc2)[C@H](OC(=O)c2ccccc2)C(C)(C)[C@@H]1CC3)C(C)C,> 69,> 69,> 50,> 50
C=C(CC[C@@H](C)[C@H]1CC=C2C3=C([C@@H](O)[C@H](OC(C)=O)[C@@]21C)[C@@]1(C)C[C@@H](OC(=O)c2ccccc2)[C@H](O)C(C)(C)[C@@H]1CC3)C(C)C,> 80,> 80,> 50,> 50
C=C(CC[C@@H](C)[C@H]1CC=C2C3=C([C@@H](O)[C@H](OC(C)=O)[C@@]21C)[C@@]1(C)C[C@@H](OCOC)[C@H](OCOC)C(C)(C)[C@@H]1CC3)C(C)C,> 80,> 80,> 50,> 50
C=C(CC[C@@H](C)[C@H]1CC=C2C3=C([C@@H](O)[C@H](OC(C)=O)[C@@]21C)[C@@]1(C)C[C@@H](OC(=O)CNC(=O)OC(C)(C)C)[C@H](OC(=O)CNC(=O)OC(C)(C)C)C(C)(C)[C@@H]1CC3)C(C)C,> 50,> 50,> 50,> 50
C=C(CC[C@@H](C)[C@H]1C[C@@H](OC)c2c3c(cc(C)c21)[C@@]1(C)C[C@@H](O)[C@H](O)C(C)(C)[C@@H]1CC3)C(C)C,50,> 100,> 50,> 50
COC(=O)C[C@@](C)(O)CC(=O)O[C@@H]1C[C@]2(C)C3=C(CC[C@H]2C(C)(C)C1=O)[C@]1(C)CC[C@H]([C@H](C)CCC(O)C(C)(C)O)[C@@]1(C)CC3 (stereo not given in full),70,> 100,> 50,> 50
C=C(CC[C@@H](C)[C@H]1CC=C2C3=C([C@@H](O)[C@H](OC(C)=O)[C@@]21C)[C@@]1(C)C[C@@H](OC(=O)CN)[C@H](OC(=O)CN)C(C)(C)[C@@H]1CC3)C(C)C,1.7,11.5,47,> 50
C=C(CC[C@@H](C)[C@H]1CC=C2C3=C([C@@H](O)[C@H](OC(C)=O)[C@@]21C)[C@@]1(C)C[C@@H](OC(=O)CNC(=O)OCC2c4ccccc4-c4ccccc42)[C@H](O)C(C)(C)[C@@H]1CC3)C(C)C,> 50,> 50,> 50,> 50
C=C(CC[C@@H](C)[C@H]1C[C@H](OC)c2c3c(cc(C)c21)[C@@]1(C)C[C@@H](O)[C@H](O)C(C)(C)[C@@H]1CC3)C(C)C,50,> 100,> 50,> 50
C=C(CC[C@@H](C)[C@H]1CC=C2C3=C([C@@H](O)[C@H](OC(C)=O)[C@@]21C)[C@@]1(C)CC[C@H](OS(=O)(=O)O)C(C)(C)[C@@H]1CC3)C(C)C,3.1,4.8,> 50,> 50
C[C@H](CCC(O)C(C)(C)O)[C@H]1CC[C@@]2(C)C3=C(CC[C@]12C)[C@@]1(C)C[C@@H](O)C(=O)C(C)(C)[C@@H]1CC3 (stereo not given in full) [CLAVARINONE],68,> 100,> 50,> 50
C=C(CC[C@@H](C)[C@H]1CC=C2C3=C([C@@H](OC(C)=O)[C@H](OC(C)=O)[C@@]21C)[C@@]1(C)C[C@@H](OC(C)=O)[C@H](OC(C)=O)C(C)(C)[C@@H]1CC3)C(C)C,> 50,> 50,> 50,> 50
C=C(CC[C@@H](C)[C@H]1CC=C2C3=C([C@@H](O)[C@H](O)[C@@]21C)[C@@]1(C)C[C@@H](O)[C@H](O)C(C)(C)[C@@H]1CC3)C(C)C,48,> 50,> 50,> 50
C=C(CC[C@@H](C)[C@H]1CC=C2C3=C([C@@H](O)[C@H](OC(C)=O)[C@@]21C)[C@@]1(C)C[C@@H](O)[C@H](OC(=O)CN)C(C)(C)[C@@H]1CC3)C(C)C,18,> 50,> 50,> 50
C=C(CC[C@@H](C)[C@H]1CC=C2C3=C([C@@H](O)[C@H](OC(C)=O)[C@@]21C)[C@@]1(C)C[C@@H](O)[C@H](O)C(C)(C)[C@@H]1CC3)C(C)C [INTEGRACIDE B],82,> 100,> 50,> 50
C=C(CC[C@@H](C)[C@H]1CC=C2C3=C([C@@H](O)[C@H](OC(C)=O)[C@@]21C)[C@@]1(C)C[C@@H]2O[C@@H]2C(C)(C)[C@@H]1CC3)C(C)C,> 50,> 50,> 50,> 50
C=C(CC[C@@H](C)[C@H]1CC=C2C3=C([C@@H](O)[C@H](OC(C)=O)[C@@]21C)[C@@]1(C)C[C@@H](OC(=O)CNC(=O)OC(C)(C)C)[C@H](O)C(C)(C)[C@@H]1CC3)C(C)C,> 50,> 50,> 50,> 50
C=C(CC[C@@H](C)[C@H]1CC=C2C3=C([C@@H](O)[C@H](OC(C)=O)[C@@]21C)[C@@]1(C)C[C@@H](O)[C@H](OCOC)C(C)(C)[C@@H]1CC3)C(C)C,> 80,> 80,> 50,> 50
C=C(CC[C@@H](C)[C@H]1CC=C2C3=C(C(=O)[C@H](OC(C)=O)[C@@]21C)[C@@]1(C)C[C@@H](O)[C@H](O)C(C)(C)[C@@H]1CC3)C(C)C,75,> 100,> 50,> 50
C=C(CC[C@@H](C)[C@H]1CC=C2C3=C([C@@H](O)[C@H](OC(C)=O)[C@@]21C)[C@@]1(C)C[C@@H](OCOC)[C@H](O)C(C)(C)[C@@H]1CC3)C(C)C,> 80,> 80,> 50,> 50
C=C(CC[C@@H](C)[C@H]1CC=C2C3=C([C@@H](O)[C@H](OC(C)=O)[C@@]21C)[C@@]1(C)C[C@@H](OC(=O)CCC(=O)OC)[C@H](O)C(C)(C)[C@@H]1CC3)C(C)C,> 50,> 50,> 50,> 50
